# The list is not random: actives were taken first. Their share in the collection is about 7.2%.
# PostGolgi yeast: growth inhibition of a yeast mutant, post-Golgi transport screen; post-Golgi transport phenotypic cell assay; inhibition, % at 10 µM; 98,000 tested, 0.9% active; AID 739;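 note: yeast cells grown in 1536-well plates; yeast grown about 18 h at 30C before absorbance read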
# PostGolgi ctrl: inhibits growth of the yeast control strain | inhibition, % at 10 µM | efflux-deficient yeast background strain, growth absorbance A615, 16 h | AID 738 | 98,000 tested, 5% active
# tolC growth inh: growth inhibitors of E. coli BW25113 tolC mutant | OD615 | 65,000 tested, 2.2% active | growth inhibition, % at 10 µM (by protocol);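 active = growth inhibition at or above a cutoff equal to the mean over every tested compound plus 3 SD, cut at about 60% in these data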;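 note: growth measured after 20 h incubation at 37 °C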
#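 Test system – E. coli BW25113 ΔtolC::kan, tolC deletion mutant strain · Detection – OD at 615 nm · Buffer or medium – LB with kanamycin 50 µg/mL · Times – 20 h compound exposure of bacteria at 37 °C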
# E coli WT exp: blocks growth of wild type E. coli BW25113; OD600 absorbance; growth inhibition, % at 100 µM; 98,000 tested, 0.15% active; AID 710;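 active = growth inhibition above about 50% at one test dose, limit read from the data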;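 note: growth measured after 20 h incubation at 37 °C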
# PLAP activator: human PLAP activation; AID 696; P05187; activation fold at 20 µM; purified PLAP enzyme, luminescent substrate read-out; hits give high values; 96,000 tested, 1.2% active; in the data active = activation fold above about 2
# Target sequence (P05187 whole entry, looked up): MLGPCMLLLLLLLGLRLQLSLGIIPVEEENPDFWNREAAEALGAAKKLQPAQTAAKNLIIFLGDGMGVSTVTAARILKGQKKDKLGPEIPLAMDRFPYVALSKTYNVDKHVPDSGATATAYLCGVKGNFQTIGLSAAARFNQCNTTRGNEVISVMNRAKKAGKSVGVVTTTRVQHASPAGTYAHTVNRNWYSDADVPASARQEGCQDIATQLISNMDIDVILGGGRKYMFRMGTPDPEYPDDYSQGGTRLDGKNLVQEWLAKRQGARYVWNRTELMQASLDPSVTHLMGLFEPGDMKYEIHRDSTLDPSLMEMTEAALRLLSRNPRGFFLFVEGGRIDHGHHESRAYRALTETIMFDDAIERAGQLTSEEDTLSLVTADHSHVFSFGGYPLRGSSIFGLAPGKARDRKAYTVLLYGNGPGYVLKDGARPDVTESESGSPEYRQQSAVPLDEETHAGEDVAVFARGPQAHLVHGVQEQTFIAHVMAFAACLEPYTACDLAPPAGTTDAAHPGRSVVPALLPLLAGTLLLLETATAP
# * marks the source's active call; other numbers are inactive results; . = no result given. Cut-off read from the data, not from the text of the source, unless noted: active = inhibition above about 30%; inactive = the rest.
SMILES,PostGolgi yeast,PostGolgi ctrl,tolC growth inh,E coli WT exp,PLAP activator
CCCCN(CCCC)C(=O)CSc1nnc(-c2cc(OC)c(OC)c(OC)c2)o1,-7,8,71*,-4,1.5
Cc1ccc(O)c(-c2cc3ccccc3[nH]2)c1,1,9,100*,45,1.3
Cc1c(NC(=O)CSc2nc3ccccc3n2C)c(=O)n(-c2ccccc2)n1C,4,17,-15,5,1.2
O=C1C2CC=CCC2C(=O)N1c1n[nH]c(-c2ccccc2)n1 (centres undefined),9,-3,.,-4,0.3
Cc1ccc(C2CC(c3ccccc3Cl)n3nc(N)nc3N2)cc1 (centres undefined),1,40*,25,-2,1
CNC(=S)N1N=C(c2ccc(Br)cc2)CC1c1ccc(Br)cc1 (centres undefined),-11,33*,.,-8,0.9
Cc1cc(SCC(=O)N2CCC(c3noc4ccc(F)cc34)CC2)nc2ccccc12,10,34*,35,-15,1
Cc1ccc(S(=O)(=O)N(C)c2ccc(C(=O)N3CCN(Cc4ccc5c(c4)OCO5)CC3)cc2)cc1,-10,6,.,-13,2*
CCn1cc(C(=O)NCc2ccco2)c(=O)c2cc(F)c(N3CCN(C(=O)c4ccco4)CC3)cc21,0,8,14,90*,1.5
Cc1cc(C)c2nc(N3CCC(C(=O)N4CCN(C(=O)c5ccco5)CC4)CC3)sc2c1,-2,9,.,-9,1.6
O=C(c1cn(-c2ccccc2)nc1-c1cccs1)N1CCN(c2ccccn2)CC1,-3,54*,19,-19,1.6
Cn1ncc(C#N)c1NC(=O)C1CC(c2c(F)cccc2Cl)=NO1 (centres undefined),5,-2,-7,6,1.1
O=C(CSc1nnc(-c2cc3ccccc3cc2O)n1Cc1ccco1)N1CCc2ccccc2C1,2,80*,.,-9,1.6
CC(=O)C1=C(C)OC(N)=C(C#N)C1c1ccco1 (centres undefined),-7,3,-14,3,1.1
Cn1c(COc2ccc(Cl)cc2)nnc1SCc1ncc(-c2ccccc2)o1,21,47*,54,-3,1.6
O=C(Nn1c(-c2ccc(F)cc2)nc2ccccc2c1=O)C1CCCCC1,-10,4,.,-1,1.4
O=C1CC(SC(=NCc2ccc3c(c2)OCO3)Nc2ccccc2)C(=O)N1c1ccccc1 (centres undefined),4,41*,.,-5,0.8
CCC(=O)Nc1ccc(/C(C)=N\NS(=O)(=O)c2ccc(C)cc2)cc1,2,12,.,-2,1.1
CCCNC(=O)CSc1nc(-c2cccs2)cc(C(F)(F)F)n1,3,6,.,1,1
O=C(Nc1ccc(CN2CCOCC2)cc1)c1cc2ccccc2o1,38*,23,-1,4,1.6
O=C(C1CC1)N1CCc2cc(S(=O)(=O)NCCC3=CCCCC3)ccc21,-3,36*,74*,8,1.2
CCCc1cc(=O)[nH]c(SCC(=O)Nc2ccc(OC(F)F)cc2)n1,6,-12,2,-14,0.9
CCN1/C(=C(\O)c2ccccc2)C(=O)c2ccccc2S1(=O)=O,11,23,89*,12,1
COC(=O)c1ccccc1NC(=O)CN1CCN(C(=O)c2ccco2)CC1,6,14,-22,3,1.1
COc1ccc(-c2csc(N3CCN(C(=O)c4ccco4)CC3)n2)cc1,-9,18,40,-6,1.2
SMILES,PostGolgi yeast,PostGolgi ctrl,tolC growth inh,E coli WT exp,PLAP activator
COc1ccc(S(=O)(=O)NCCOc2ccccc2)cc1OC,-7,33*,-3,-2,1
CC(c1ccccc1)N1CCn2c(nc3cc(NC(=O)NC4CCCCC4)ccc32)C1 (centres undefined),-3,6,.,-3,2.9*
Cn1c(CO)cnc1SCc1ccc(Cl)cc1,2,9,.,6,0.9
COCCN=C1Sc2nc3ccc(C)cc3cc2CN1Cc1ccco1,5,4,.,-2,2*
CCCCNC(=O)c1onc(CSc2cccc3ccccc23)c1C(=O)O,-6,17,.,-11,1
Fc1cccc(Cl)c1Cn1nnc(-c2ccc3c(c2)OCO3)n1,-1,10,63*,-8,0.9
CCC(C)C(=O)Nc1cc(C(=O)OC)cc(C(=O)OC)c1 (centres undefined),-2,0,-16,5,0.9
CCc1c(C)nc2ncnn2c1N1CCC(C(=O)Nc2cccc(C(C)=O)c2)CC1,14,-9,-15,7,1.5
CC(=O)N(Cc1ccc2c(c1)OCO2)C1CC(=O)N(CCc2ccccc2)C1=O (centres undefined),0,-4,-1,7,1.5
C=CCN(CC=C)S(=O)(=O)c1ccc(NC(=S)NC(=O)Cc2ccc(OC)cc2)cc1,-10,10,.,-14,0.6
CNC(=O)c1cc2c(=O)n3cccc(C)c3nc2n1C,.,.,2,.,.
COCCCn1c(C2CCCCC2)nc2oc3cc(OC)ccc3c(=O)c2c1=O,-2,7,-3,2,1.6

# Source: PubChem BioAssay (several laboratories)
